# rCAG binder: binders of r(CAG) RNA repeats, primary screen, biochemical, fluorescence | r(CAG) RNA repeat, TO-PRO-1 dye displacement fluorescence | inhibition, % at 3 µM | 370,000 tested, 1.3% active | AID 651821, 2012;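 active = inhibition above the plate cutoff, the mean of all test compounds on that plate plus 3 SD, cut at about 35% in these data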;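 also: 0% = DMSO alone and 100% = 100 µM mitoxantrone as full dye displacement; higher means more dye released from RNA so lower well fluorescence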
# PRMT1 inh: PRMT1 methyltransferase inhibitors, primary screen, biochemical, fluorescence polarization; Protein arginine N-methyltransferase 1 (Homo sapiens), Q99873; recombinant PRMT1, activity-based probe fluorescence polarization; inhibition, % at 2.79 µM; 370,000 tested, 1.3% active;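 active = inhibition above about 21% made by adding two undisclosed values, limit read from the data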
# SIAE primary: human SIAE inhibitors, primary screen, biochemical, fluorescence polarization, FP-Rh probe, 1536-well HTS | Sialate O-acetylesterase (Homo sapiens), Q9HAT2 | SIAE FP-Rh probe binding | inhibition, % at 9.66 µM | 370,000 tested, 0.69% active | AID 1053197, 2014;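 active = inhibition above a cutoff: mean of compounds within the control limits plus 3 SD of those, cut at about 17% in these data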;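 also: 0% = plate median of compound wells and 100% = probe without SIAE protein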
# HTRA1 inhibitor: HTRA1 serine protease inhibitors, primary screen, biochemical, fluorescence polarization, HTS; 340,000 tested, 0.5% active; inhibition, % at 5.96 µM; recombinant HTRA1, FP-rhodamine activity-based probe; Q92743; in the data active = inhibition above about 36%;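 also: 0% = enzyme with DMSO and 100% = wells lacking enzyme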
# Target sequence (Q92743 whole entry, looked up): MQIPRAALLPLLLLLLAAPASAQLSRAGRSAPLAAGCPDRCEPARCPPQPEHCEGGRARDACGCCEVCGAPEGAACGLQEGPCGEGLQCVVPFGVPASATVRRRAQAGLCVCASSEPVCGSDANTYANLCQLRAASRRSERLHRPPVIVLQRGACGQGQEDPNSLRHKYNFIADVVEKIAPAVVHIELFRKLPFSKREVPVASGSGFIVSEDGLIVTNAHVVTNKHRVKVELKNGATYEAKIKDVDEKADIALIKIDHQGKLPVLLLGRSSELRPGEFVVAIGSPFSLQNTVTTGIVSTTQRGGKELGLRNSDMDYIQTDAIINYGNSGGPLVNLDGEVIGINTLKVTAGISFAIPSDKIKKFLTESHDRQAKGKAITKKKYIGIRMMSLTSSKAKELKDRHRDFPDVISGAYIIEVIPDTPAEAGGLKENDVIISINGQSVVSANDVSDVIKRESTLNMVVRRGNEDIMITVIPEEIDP
# mABHD4 FP: ABHD4 inhibitors, primary screen, biochemical, fluorescence polarization, mouse | purified mABHD4, FP-Rh probe fluorescence polarization | 370,000 tested, 0.54% active | inhibition, % at 8.92 µM | (Lyso)-N-acylphosphatidylethanolamine lipase (Mus musculus), Q8VD66;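 active = inhibition exceeding the mean over every tested compound plus 3 SD, cut at about 30% in these data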;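 also: 0% = plate median of compound wells and 100% = S159A mutant with DMSO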
#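 Assay system: mABHD4 protein; medium: HEPES pH 7.0, NaCl, Pluronic buffer; dosing: 8.92 µM, single dose; schedule: 45 min + 60 min at 25 °C; signal: FP readout, ex 525 nm / em 598 nm; read-out: normalized percent inhibition of probe labeling; repeats: single replicate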
# mABHD4 conf: ABHD4 inhibitors, retest, confirmation, biochemical, fluorescence polarization, mouse; shares compounds with mABHD4 FP; purified mABHD4, FP-Rh probe fluorescence polarization; inhibition, % at 8.92 µM; 1,800 tested, 55% active;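 active = mean inhibition across replicates above the hit cutoff set in the primary screen, cut at about 30% in these data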;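 also: 0% = wild-type ABHD4 with DMSO and 100% = catalytically dead S159A mutant with DMSO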
# The depositor's hits bear a star; nt = no result shown. Most compounds without a hit are left out; they make up all but 3.3% or so of the library.
SMILES,rCAG binder,PRMT1 inh,SIAE primary,HTRA1 inhibitor,mABHD4 FP,mABHD4 conf
CN(C)CCNc1cccc2sc3ccc(O)cc3c(=O)c12,7.2,7.7,4.6,nt,30.9*,17.7
CCc1ccc(N=C2NC(=O)/C(=C/c3cc(OC)c(OC)c(OC)c3)S2)cc1,22.5,-2.0,-13.8,-48.4,-10.8,nt
CCCCNC(=O)C[C@@H]1C(=O)N(CCc2ccc(Cl)cc2)C2=CCCCC[C@]21C(=O)OC,4.1,-6.6,-5.8,nt,-5.0,nt
Nc1[nH]c(C(=O)c2ccccc2)c(-c2ccc(Cl)c(F)c2)c1C(=O)NCCc1c[nH]c2ccccc12,5.8,2.2,16.2,nt,40.1*,42.6*
CCOC(=O)c1c(CSc2ccc(C)cc2)n(C)c2cc(Br)c(O)c(CN(C)C)c12,-1.2,0.0,6.2,-2.5,40.4*,22.8
Cc1ccc(NC(=S)Nc2cccc3ccccc23)cc1,4.8,7.8,5.6,3.9,6.7,nt
Cc1cc2nc3c(=O)n(CCc4ccccc4)c(=O)[nH]c3nc2cc1N,-165.4,109.4*,10.2,34.9,54.6*,19.6
CCOC(=O)c1c(CSc2ccccc2)n(C)c2cc(Br)c(O)c(CN(C)C)c12,0.0,1.4,8.0,-6.4,39.3*,8.7
Clc1ccc(/C=N/c2c(-c3ccco3)nc3ccccn23)cc1,6.4,14.4,11.6,34.4,40.9*,11.9
CCC(CC)C(=O)NCCc1ccc(OC)c(OC)c1,-2.1,2.9,-6.4,4.2,-15.0,nt
COc1ccc(/C=C/C(=O)c2ccc([N+](=O)[O-])o2)cc1OC,1.3,3.0,1.5,nt,-1.4,nt
Nc1[nH]c(C(=O)c2ccccc2)c(-c2ccc3c(c2)OCO3)c1C(=O)NCCc1c[nH]c2ccccc12,13.9,-2.6,12.7,nt,33.3*,39.0*
c1cc(-c2ccoc2)n2ccnc2c1,4.5,20.7,15.4,nt,50.0*,13.6
CCC(=O)N(Cc1ccco1)c1nc(-c2cc(OC)ccc2OC)cs1,3.7,-1.3,1.7,7.5,49.1*,57.8*
O=C(O)/C=C/C(=O)Nc1ccc(O)cc1,-1.8,18.8,6.9,15.8,36.9*,15.5
COc1ccccc1OCCNC(=O)c1ccc2c(c1)OCCO2,-5.9,3.7,3.5,2.3,30.7*,-2.1
OCCN(CCO)c1ccc2ccccc2c1,-1.9,5.7,3.1,6.5,-1.0,nt
COc1ccc2nc(NC(=O)Nc3cccc4ccccc34)sc2c1,31.0,-0.9,-1.3,-2.4,30.1*,-0.9
O=C(O)c1ccc(Cl)c(S(=O)(=O)Nc2ccccc2Cc2ccccc2)c1,25.5,2.0,-10.3,-8.5,30.2*,27.6
COc1cc(/C=N/NC(=S)NC2CC3C=CC2C3)cc(OC)c1OC (stereo not drawn),-3.9,-3.4,12.1,nt,29.7*,37.8*
Nc1[nH]c(C(=O)c2ccccc2)c(-c2cccc(C(F)(F)F)c2)c1C(=O)NCCc1c[nH]c2ccccc12,3.7,0.3,13.0,nt,30.5*,3.0
CCOC(=O)C1=C(C)N=C2c3ccccc3C(=O)C2C1c1ccccc1 (stereo not drawn),7.2,0.6,1.7,-0.8,33.9*,37.2*
CC1(C(=O)NCCC#N)CCN1C(=O)c1ccccc1CCc1ccccc1 (stereo not drawn),-0.1,3.4,5.9,nt,-1.3,nt
CCOC(=O)c1ccc(NC2=CC(=O)C(=O)c3ccccc32)cc1,26.9,6.8,7.4,8.7,30.0*,43.7*
Cc1cccc(NC(=O)N2CCC(N(C)CCC(C)C)CC2)c1,0.4,2.1,-2.6,nt,-1.9,nt
SMILES,rCAG binder,PRMT1 inh,SIAE primary,HTRA1 inhibitor,mABHD4 FP,mABHD4 conf
NS(=O)(=O)c1ccc(NC2=CC(=O)C(=O)c3ccccc32)cc1,18.1,15.8,5.1,14.4,30.6*,8.9
CS(=O)(=O)N(CC(=O)N1CCN(Cc2ccccc2)CC1)c1ccccc1F,-2.4,1.5,-0.6,-1.8,5.0,nt
COc1ccc(CC(=O)OCC(=O)c2ccc(OC)c(OC)c2)cc1,2.4,1.4,5.0,-4.8,1.5,nt
Oc1ccc(C=NNc2nc3ccccc3s2)c(O)c1,20.4,-3.6,-1.5,35.4,42.5*,35.9*
CC(=O)N(CCC(c1ccco1)C(C)C)Cc1ccc(OC(C)C)cc1 (stereo not drawn),-5.5,3.7,-1.2,-22.7,11.4,nt
CCCCNc1c(-c2cccc(-c3cc(C(C)=O)cs3)c2)nc2cc(C)ccn12,5.2,1.9,5.9,5.0,41.7*,45.7*
CCCCCCSc1cc(-c2nc3ccc(C)cn3c2NCc2ccccc2)ccc1OC,4.2,3.8,4.6,-11.9,40.4*,46.8*
O=C1NC[C@H](CCCCN2CCN(Cc3ccccc3)C(=O)C2=O)N(CCc2ccccc2)C1=O,-0.2,-4.6,5.0,nt,-7.2,nt
CCOc1ccc(C=NNc2ccc(S(=O)(=O)Nc3ccccc3C(=O)O)cc2[N+](=O)[O-])cc1,nt,nt,10.2,11.2,nt,nt
Cc1ccccc1CNC(=O)C1CCCN(c2ncccn2)C1 (stereo not drawn),1.2,-2.0,0.4,nt,-1.7,nt
O=C(COC(=O)c1nc(Cl)ccc1Cl)NC1CCCCC1,2.5,-1.6,-1.4,9.9,-1.9,nt
CCc1cc(-c2nnn(CCC3COCCO3)c2CC)cc(CC)c1-c1cn(Cc2ccc3ccccc3c2)nn1 (stereo not drawn),9.7,-0.4,-5.3,-30.5,-7.0,nt
CCc1ccc2[nH]c(O)c(N=NC3=NC(=O)CS3)c2c1,10.4,7.3,-0.9,11.2,30.5*,40.8*
COc1ccccc1NS(=O)(=O)c1ccc(O)c(C(=O)OCC(=O)N2c3ccccc3CC2C)c1 (stereo not drawn),15.5,-0.5,-5.5,-12.8,34.9*,28.6
Cc1ccc(N2CC(C(=O)N(C)CC(=O)Nc3ccc(Cl)c(C(F)(F)F)c3)CC2=O)cc1 (stereo not drawn),-0.3,0.6,-4.8,-23.8,0.1,nt
COc1ccc(NC(=O)c2ccccc2NC(=O)NC2CCCCC2)cc1,-2.3,-1.9,-7.9,-8.0,46.8*,-6.8
COC(=O)[C@]12CCCCC=C1N(Cc1ccc(OC)cc1)C(=O)[C@@H]2CC(=O)NCc1ccccc1,4.5,5.7,-5.8,nt,5.3,nt
CC1CC(=O)N(c2ccc(C(C)C)cc2)C(=O)C1,-3.1,-1.6,1.0,-11.4,0.6,nt
COc1ccc2[nH]c3c(=O)n(CCCC(=O)NC4CCCCC4C)c(=S)[nH]c3c2c1 (stereo not drawn),5.4,-1.8,0.2,3.3,3.9,nt
CC(=NNc1nc2ccccc2o1)c1ncccn1,2.1,-0.1,7.3,11.5,30.9*,24.2
CC1CCCCN1CCNC(=O)c1ccc2c(c1)N(Cc1ccccc1F)C(=O)c1ccccc1S2=O (stereo not drawn),-3.8,-3.9,4.4,-1.7,-2.4,nt
CCCCC(=O)NC(c1ccco1)c1c(O)ccc2ccccc12 (stereo not drawn),6.8,0.8,4.6,-12.6,-11.3,nt
O=C(CSc1nnc(COc2ccccc2)n1-c1ccccc1)Nc1ccc2c(c1)OCCO2,3.7,4.0,2.0,nt,-3.1,nt
Cc1cc(=O)[nH]c(SCC(=O)N2CCCc3ccccc32)n1,-1.8,4.3,-0.5,3.9,8.3,nt
